Assay results as given in ChEMBL document CHEMBL4152204, “Discovery of N-hydroxy-3-alkoxybenzamides as direct acid sphingomyelinase inhibitors using a ligand-based pharmacophore model” (Eur J Med Chem, 2018).
Active and inactive are the calls of the source. No cut-off for these calls is given here.

What was measured:
[1] = molecular target: T1, Sphingomyelin phosphodiesterase 2 (Homo sapiens) (UniProt O60906); assay: Inhibition of neutral sphingomyelinase (unknown origin) assessed as reduction in NBD-ceramide release at 100 uM by TLC based fluorescence assay
T1 sequence (whole entry): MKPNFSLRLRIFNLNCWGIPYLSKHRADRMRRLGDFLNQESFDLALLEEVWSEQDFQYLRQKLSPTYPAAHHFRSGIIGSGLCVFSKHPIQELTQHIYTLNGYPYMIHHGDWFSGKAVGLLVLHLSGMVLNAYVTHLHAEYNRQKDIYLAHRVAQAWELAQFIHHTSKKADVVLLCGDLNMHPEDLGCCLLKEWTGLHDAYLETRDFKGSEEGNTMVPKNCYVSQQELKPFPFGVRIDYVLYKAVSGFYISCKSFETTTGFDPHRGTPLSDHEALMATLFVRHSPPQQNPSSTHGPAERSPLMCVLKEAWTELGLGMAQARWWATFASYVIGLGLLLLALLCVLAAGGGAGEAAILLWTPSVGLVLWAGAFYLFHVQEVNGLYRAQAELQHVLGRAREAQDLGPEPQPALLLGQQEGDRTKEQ

[2] = molecular target: T2, Sphingomyelin phosphodiesterase (Mus musculus) (UniProt Q04519); assay: Inhibition of acid sphingomyelinase in mouse NIH/3T3 cells assessed as ceramide levels at 10 uM after 20 hrs by LC-MS/MS analysis relative to control; type: cell-based
T2 sequence (whole entry): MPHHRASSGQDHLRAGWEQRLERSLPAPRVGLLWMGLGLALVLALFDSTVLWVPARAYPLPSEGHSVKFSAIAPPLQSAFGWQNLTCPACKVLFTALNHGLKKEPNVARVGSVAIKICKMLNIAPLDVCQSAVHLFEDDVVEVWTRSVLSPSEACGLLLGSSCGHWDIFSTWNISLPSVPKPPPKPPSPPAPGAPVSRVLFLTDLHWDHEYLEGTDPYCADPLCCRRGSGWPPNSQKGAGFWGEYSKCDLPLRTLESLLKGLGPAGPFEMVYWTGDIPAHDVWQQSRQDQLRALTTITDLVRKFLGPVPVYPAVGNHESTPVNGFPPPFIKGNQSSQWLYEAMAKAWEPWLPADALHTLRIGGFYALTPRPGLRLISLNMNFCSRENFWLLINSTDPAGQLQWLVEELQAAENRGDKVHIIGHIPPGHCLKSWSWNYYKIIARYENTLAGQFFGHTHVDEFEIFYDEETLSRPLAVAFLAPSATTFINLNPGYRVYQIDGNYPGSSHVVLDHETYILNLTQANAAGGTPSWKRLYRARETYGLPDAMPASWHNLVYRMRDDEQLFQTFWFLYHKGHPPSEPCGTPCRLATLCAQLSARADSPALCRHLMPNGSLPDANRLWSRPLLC
Method in brief: (§1)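 NIH3T3 cells in DMEM with 10% FBS, 37 °C, 5% CO₂; at 90% confluence given fresh medium plus inhibitor (5, 10, 20 µM) for 20 h; total ceramides and sphingomyelin quantified by LC-MS-MS versus untreated control; mean ± SD of three independent experiments, Student's t-test.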

[3] = molecular target: T2, Sphingomyelin phosphodiesterase (Mus musculus); assay: Inhibition of acid sphingomyelinase in mouse NIH/3T3 cells assessed as ceramide levels at 20 uM after 20 hrs by LC-MS/MS analysis relative to control; type: cell-based; method in brief: as §1
[4] = molecular target: T2, Sphingomyelin phosphodiesterase (Mus musculus); assay: Inhibition of acid sphingomyelinase in mouse NIH/3T3 cells assessed as increase in […] level at 5 uM after 20 hrs by LC-MS/MS analysis relative to control; type: cell-based; design: scale not given: the % may be the effect or the level left; method in brief: as §1
[5] = molecular target: T2, Sphingomyelin phosphodiesterase (Mus musculus); assay: Inhibition of acid sphingomyelinase in mouse NIH/3T3 cells assessed as increase in […] level at 10 uM after 20 hrs by LC-MS/MS analysis relative to control; type: cell-based; design: scale not given: the % may be the effect or the level left; method in brief: as §1
[6] = system: NIH3T3; assay: Cytoprotective activity against UV-induced apoptosis in mouse NIH/3T3 cells assessed as viable cells at 10 uM preincubated for 20 hrs followed by UV irradiation for 5 mins and measured after 24 hrs by flow cytometric analysis (reference value: 12.6%); type: functional; settings: NIH3T3, light or radiation study, read-out: Activity
[7] = system: NIH3T3; assay: Cytoprotective activity against UV-induced apoptosis in mouse NIH/3T3 cells assessed as necrotic cells at 10 uM preincubated for 20 hrs followed by UV irradiation for 5 mins and measured after 24 hrs by flow cytometric analysis (reference value: 1.5%); type: functional
[8] = system: NIH3T3; assay: Cytoprotective activity against UV-induced apoptosis in mouse NIH/3T3 cells assessed as viable cells at 20 uM preincubated for 20 hrs followed by UV irradiation for 5 mins and measured after 24 hrs by flow cytometric analysis (reference value: 12.6%); type: functional; settings: NIH3T3, light or radiation study, read-out: Activity
[9] = system: NIH3T3; assay: Cytoprotective activity against UV-induced apoptosis in mouse NIH/3T3 cells assessed as necrotic cells at 40 uM preincubated for 20 hrs followed by UV irradiation for 5 mins and measured after 24 hrs by flow cytometric analysis (reference value: 1.5%); type: functional
[10] = system: NIH3T3; assay: Cytoprotective activity against UV-induced apoptosis in mouse NIH/3T3 cells assessed as early apoptotic cells at 60 uM preincubated for 20 hrs followed by UV irradiation for 5 mins and measured after 24 hrs by flow cytometric analysis (reference value: 79.5%); type: functional
[11] = system: NIH3T3; assay: Cytoprotective activity against UV-induced apoptosis in mouse NIH/3T3 cells assessed as late apoptotic cells at 60 uM preincubated for 20 hrs followed by UV irradiation for 5 mins and measured after 24 hrs by flow cytometric analysis (reference value: 6.4%); type: functional
[12] = system: NIH3T3; assay: Cytoprotective activity against UV-induced apoptosis in mouse NIH/3T3 cells assessed as necrotic cells at 60 uM preincubated for 20 hrs followed by UV irradiation for 5 mins and measured after 24 hrs by flow cytometric analysis (reference value: 1.5%); type: functional
[13] = system: NIH3T3; assay: Cytoprotective activity against UV-induced apoptosis in mouse NIH/3T3 cells assessed as necrotic cells preincubated for 20 hrs followed by UV irradiation for 5 mins and measured after 24 hrs by flow cytometric analysis; type: functional, cell-based
Method in brief: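 NIH3T3 cells grown in DMEM plus 10% FBS at 37 °C and 5% CO₂, seeded in 6-well plates and left overnight. Inhibitor (0–60 µM, DMSO solvent) added for 20 h. Medium replaced, then UV at peak 315 nm, 0.29 mW/cm² for 5 min. Cells kept with inhibitor 24 h more before flow cytometry by quadrant regions. Untreated, unirradiated cells served as control. Three independent experiments.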

[14] = molecular target: T2, Sphingomyelin phosphodiesterase (Mus musculus); assay: Inhibition of UV-induced ceramide production in mouse NIH/3T3 cells by LC-MS/MS analysis; type: cell-based
Method in brief: (§2)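 Ceramide in the UV-apoptosis setup: NIH3T3 cells pretreated with inhibitor 20 h, UV 315 nm 0.29 mW/cm² 5 min, further 24 h with inhibitor; ceramide quantified (pmol/mg) by LC-MS-MS; amitriptyline as positive control; mean ± SD of three independent experiments.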

[15] = system: NIH3T3; assay: Inhibition of LPS-induced IL-8 production in mouse NIH/3T3 cells at 2.5 uM preincubated for 20 hrs followed by LPS-stimulation and measured after 6 hrs by ELISA; type: functional, cell-based
Method in brief: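 NIH3T3 cells (DMEM, 10% FBS) seeded at 2*10⁵ per well overnight, inhibitor 20 h, then LPS to 50 ng/mL for a further 6 h; IL-6 or IL-8 measured by ELISA; compared with LPS-only and control groups.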

[16] = molecular target: T2, Sphingomyelin phosphodiesterase (Mus musculus); assay: Inhibition of UV-induced ceramide production in mouse NIH/3T3 cells assessed as ceramide level at 50 uM by LC-MS/MS analysis (reference value: 107.686 pmol/mg); type: cell-based; method in brief: as §2

For `CCCCCCCCCCOc1cc(C(=O)NO)ccc1OC`, the inhibition [1] was “inactive”, the inhibition [2] was 37% and the inhibition [3] was 42.6%. It also gave an Activity [4] of 31.9%, an Activity [5] of 36.4% and a viability at 10 µM [6] of 46.9%. For the same compound, the Activity [7] was 0%, the viability at 20 µM [8] was 54.7% and the Activity [9] was 0.1%. For the same compound, the Activity [10] was 55.7%, the Activity [11] was 7.5% and the Activity [12] was 0.6%. The Activity [13] was “Dose-dependent effect”, the inhibition [14] was “Dose-dependent effect” and the inhibition [15] was “inactive”. It also gave an Activity [16] of 106 pmol/mg.
